From ChEMBL document CHEMBL1124769, “Retinobenzoic acids. 5. Retinoidal activities of compounds having a trimethylsilyl or trimethylgermyl group(s) in human promyelocytic leukemia cells HL-60” (1990)

Legend:
[1] = tested on: HL-60; assay: Ability to induce differentiation of human promyelocytic leukemia cell line HL-60 to mature granulocytes.; assay type: functional; details: for EC50: read-out: ED50 (the source's name)
Summary of the method: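 HL-60 cells in RPMI1640 with 5% FCS, penicillin G and streptomycin, at 37 °C in 5% CO2. Seeded at ~8 × 10^4 cells/mL and exposed 4 days to compound from a 0.2 mM ethanol stock (final ethanol <0.5%, ethanol-only controls). Read by Wright-Giemsa differential counts and NBT reduction (0.2% NBT plus TPA, 20 min, 37 °C), ≥200 cells each. ED50 from NBT data (van der Waerden method).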

[2] = tested on: HL-60; assay: Relative activity against human promyelocytic leukemia HL-60 cells.; assay type: functional
Summary of the method: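 Relative activity was computed as ED50 of retinoic acid ÷ ED50 of test compound × 100. Both ED50s came from concurrent 4-day HL-60 NBT-reduction differentiation assays spanning 5 orders of magnitude in concentration, each run at least twice. Values are representative ones or means.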

| Compound | EC50 [1] | Relative activity [2] | ED50 [1] |
| --- | --- | --- | --- |
| CCc1ccc(C(=O)/C=C/c2ccc(C(=O)O)cc2)cc1CC | 170 nM |  |  |
| C[Si](C)(C)c1cccc(NC(=O)c2ccc(C(=O)O)cc2)c1 | 85 nM | 2.4 |  |
| 4-[3-Oxo-3-(3-trimethylgermanyl-phenyl)-propenyl]-benzoic acid (Ch60G) |  | 4.5 | 40 nM |
| CC(C)(C)c1cc(C(=O)/C=C/c2ccc(C(=O)O)cc2)cc(C(C)(C)C)c1 |  | 640 |  |
| CC(C)(C)c1cccc(C(=O)/C=C/c2ccc(C(=O)O)cc2)c1 | 160 nM | 0.81 |  |
| 4-[3-(2,5-Bis-trimethylgermanyl-phenyl)-3-oxo-propenyl]-benzoic acid (Ch55G) |  | 1000 | 0.21 nM |
| C[Si](C)(C)c1cc(NC(=O)c2ccc(C(=O)O)cc2)cc([Si](C)(C)C)c1 | 30 nM | 13 |  |
| CC(C)(C)c1cccc(/C=C/c2ccc(C(=O)O)cc2)c1 |  | 13 |  |
| CC1=C(/C=C/C(C)=C/C=C/C(C)=C/C(=O)O)C(C)(C)CCC1 [TRETINOIN] | 2.4 nM | 100 |  |
| C[Si](C)(C)c1cc(C(=O)Nc2ccc(C(=O)O)cc2)cc([Si](C)(C)C)c1 [AMSILAROTENE] | 9.2 nM | 52.7 |  |
| CC(C)(C)c1ccc(C(=O)/C=C/c2ccc(C(=O)O)cc2)cc1 |  | 3.9 |  |
| CC1(C)CCC(C)(C)c2cc(NC(=O)c3ccc(C(=O)O)cc3)ccc21 [TAMIBAROTENE] | 0.79 nM |  |  |
| CC(C)(C)c1cc(NC(=O)c2ccc(C(=O)O)cc2)cc(C(C)(C)C)c1 | 36 nM | 15 |  |
| N-(3,5-Bis-trimethylgermanyl-phenyl)-terephthalamic acid (Am55G) |  | 15 | 42 nM |
| C[Si](C)(C)c1cc(C(=O)/C=C/c2ccc(C(=O)O)cc2)cc([Si](C)(C)C)c1 | 0.14 nM | 860 |  |
| CC(C)(C)c1cc(C(=O)Nc2ccc(C(=O)O)cc2)cc(C(C)(C)C)c1 | 48 nM | 5.6 |  |
| CC(C)c1cccc(NC(=O)c2ccc(C(=O)O)cc2)c1 | 680 nM |  |  |
| C[Si](C)(C)c1cccc(/C=C/c2ccc(C(=O)O)cc2)c1 | 1 nM | 85 |  |
| CC(C)(C)c1cccc(NC(=O)c2ccc(C(=O)O)cc2)c1 | 700 nM | 0.32 |  |
| C[Si](C)(C)c1cccc(C(=O)/C=C/c2ccc(C(=O)O)cc2)c1 | 44 nM | 1.8 |  |
